Bioassay records: PubChem, several laboratories
Only some compounds are listed: those with a hit (about 3.1% of all), similar ones and a draw of the others.
HSF1 inh = HSF1 inhibitors in luciferase reporter cells, primary screen, cell-based, NIH3T3, luminescence; NIH3T3-HGL HSE-luciferase, MG132-induced, luminescence 8 h; stronger effect = lower value; AID 2098, 2009; activity change, negative = inhibition, % at 7.5 µM (by protocol); 300,000 compounds, 0.77% hits;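 active means more than half of replicate wells show activity change below -50%, luminescence cut by over half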;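 further: luciferase reports HSF-1 transcriptional activity via heat shock element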
Tb hexokinase = Trypanosoma brucei hexokinase 1 inhibitors, primary screen, biochemical, G6PDH-coupled NADH absorbance, MLSCN library | hexokinase 1 [Trypanosoma brucei] | recombinant TbHK1, G6PDH-coupled NADH A340 | AID 1430, 2008 | 220,000 compounds, 0.11% hits | inhibition, % at 10 µM;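 active means inhibition of 50% or more in the single-dose primary screen; inactive means inhibition below 50%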
Hsp70 activator = Hsp70 transcriptional activators, primary screen, cell-based, HeLa, Hsp70 promoter luciferase, luminescence, 10 µM; HeLa Hsp70 promoter luciferase reporter; scaled: vehicle 0, proteasome-inhibitor control 100%; activation, % at 10 µM; 200,000 compounds, 0.04% hits;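 active means activation above the mean across all tested compounds plus 3 SD, cutoff set per campaign, cut at about 5.5% in these data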
HSP90 inh = HSP90 inhibitors, primary screen, cell lysate, luminescence. Heat shock protein HSP 90 (rabbit reticulocyte lysate; luciferase refolding). Rabbit reticulocyte lysate, luciferase refolding luminescence, 3 h. inhibition, % at 5.6 µM. 290,000 compounds, 0.91% hits. AID 1789, 2009;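 active means inhibition above the screen-wide mean plus 3 SD, computed separately per campaign, cut at about 16% in these data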;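 further: inhibitors lower the luminescence because luciferase stays unfolded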
HKDC1 inh = HKDC1 hexokinase inhibitors, primary screen, biochemical, fluorescence, uHTS; AID 493160, 2011; Q2TB90; inhibition, % at 20 µM; 340,000 compounds, 0.16% hits; recombinant HKDC1, G6PDH/diaphorase resazurin coupled fluorescence;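 active means inhibition above about 35% when tested at 20 µM, limit read from the data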
Target sequence (Q2TB90 whole entry, looked up): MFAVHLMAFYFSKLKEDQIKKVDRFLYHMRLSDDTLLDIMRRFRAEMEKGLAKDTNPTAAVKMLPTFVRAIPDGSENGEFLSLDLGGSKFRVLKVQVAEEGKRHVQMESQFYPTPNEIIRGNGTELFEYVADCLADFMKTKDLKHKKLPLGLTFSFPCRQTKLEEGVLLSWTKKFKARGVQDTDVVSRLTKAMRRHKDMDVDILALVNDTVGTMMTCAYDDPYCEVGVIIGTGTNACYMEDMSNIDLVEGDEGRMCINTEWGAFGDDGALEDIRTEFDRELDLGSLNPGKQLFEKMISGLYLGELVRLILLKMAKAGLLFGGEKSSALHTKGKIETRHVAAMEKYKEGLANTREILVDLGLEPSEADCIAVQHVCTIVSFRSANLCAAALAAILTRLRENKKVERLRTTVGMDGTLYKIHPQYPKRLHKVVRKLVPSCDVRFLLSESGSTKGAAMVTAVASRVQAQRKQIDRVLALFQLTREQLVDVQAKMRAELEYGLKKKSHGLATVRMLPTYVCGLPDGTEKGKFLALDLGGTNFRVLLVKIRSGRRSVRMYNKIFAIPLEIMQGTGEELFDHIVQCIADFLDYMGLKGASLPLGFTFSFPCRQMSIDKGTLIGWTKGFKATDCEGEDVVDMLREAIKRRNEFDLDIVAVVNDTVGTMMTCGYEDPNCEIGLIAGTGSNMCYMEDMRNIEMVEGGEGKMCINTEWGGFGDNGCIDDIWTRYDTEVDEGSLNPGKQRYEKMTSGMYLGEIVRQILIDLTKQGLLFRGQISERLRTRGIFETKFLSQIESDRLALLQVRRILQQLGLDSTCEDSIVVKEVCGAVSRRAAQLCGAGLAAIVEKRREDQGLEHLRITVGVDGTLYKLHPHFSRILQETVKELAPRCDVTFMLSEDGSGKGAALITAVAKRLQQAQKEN
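Material: recombinant HKDC1 hexokinase; Amount: HKDC1 at 5 µg/mL; Medium: Tris pH 8.0 buffer with MgCl2, Tween-20, BSA, BME; Schedule: 90 min reaction incubation at room temperature, dark; Technique: coupled resazurin fluorescence, excitation 525 nm, emission 613 nm.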
HSF1 activator = HSF-1 activators, primary screen, NIH3T3-HGL cells, MG132 stress, luminescence, single point. activation, % at 9 µM. NIH3T3-HGL HSF-1 luciferase reporter, 8 h; 100% = twice DMSO control signal. AID 504408, 2011. 300,000 compounds, 1.7% hits;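 active means mean replicate activation of at least 50% with a set share of replicates each reaching 50%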
Numbers stand for hits.

Screening Cc1ccc(NC(=O)c2nc(S(=O)(=O)Cc3ccccc3)ncc2Cl)cc1 returned HSF1 inh -95, HSP90 inh inactive, HKDC1 inh inactive and HSF1 activator inactive.
`C/C(=N\Nc1nc2ccccc2[nH]1)c1ccc2c(c1)OCO2` gave HSF1 inh inactive, Tb hexokinase inactive, Hsp70 activator inactive, HSP90 inh inactive, HKDC1 inh inactive and HSF1 activator inactive.
Screening Cc1ccccc1-c1nc(-c2cccnc2)no1 returned HSF1 inh inactive, Tb hexokinase inactive, Hsp70 activator inactive, HSP90 inh inactive, HKDC1 inh inactive and HSF1 activator inactive.
Screening COc1ccc(NC(=O)C2CCCO2)cc1 (centres undefined) returned HSF1 inh inactive, Tb hexokinase inactive, Hsp70 activator inactive, HSP90 inh inactive, HKDC1 inh inactive and HSF1 activator inactive.
Screening CS(=O)(=O)c1ncc(Cl)c(C(=O)Nc2ccc(N3CCOCC3)cc2)n1 returned HSF1 inh inactive, Tb hexokinase inactive, Hsp70 activator inactive, HSP90 inh inactive, HKDC1 inh inactive and HSF1 activator 100.
`Nc1cc(=O)[nH]c(SCC(=O)NNC(=O)c2ccccc2)n1` gave HSF1 inh inactive, HKDC1 inh inactive and HSF1 activator inactive.
Screening CN1C2CCC1/C(=C\c1ccccc1F)C(=O)/C2=C/c1ccccc1F returned HSF1 inh inactive, Tb hexokinase inactive, Hsp70 activator inactive, HSP90 inh inactive, HKDC1 inh inactive and HSF1 activator 106.0.
Screening Cc1cc(=O)oc2c(C)c(OC(C)C(=O)NCCCN3CCOCC3)ccc12 (centres undefined) returned HSF1 inh -69, HSP90 inh inactive, HKDC1 inh inactive and HSF1 activator inactive.
`Cc1ccccc1NC(=O)/C(C#N)=C/c1ccc[nH]1` gave HSF1 inh inactive, HSP90 inh inactive, HKDC1 inh inactive and HSF1 activator inactive.
For CCOc1cc(CNc2ccc3c(c2)OCCO3)cc(Br)c1OCC(N)=O the results were HSF1 inh -74, Tb hexokinase inactive, Hsp70 activator inactive, HSP90 inh inactive, HKDC1 inh inactive and HSF1 activator inactive.
For Cc1nn(Cc2ccccc2)c(C)c1NC(=O)c1noc2c1CCc1ccccc1-2 the results were HSF1 inh -67, Tb hexokinase inactive, Hsp70 activator inactive, HSP90 inh inactive, HKDC1 inh inactive and HSF1 activator inactive.
`Cc1ccc(C(=O)Nc2ccc3c(c2)C(=O)NC3=O)cc1` gave HSF1 inh -57, HSP90 inh inactive, HKDC1 inh inactive and HSF1 activator inactive.
`O=C(CSc1nncs1)Nc1nnc(-c2ccccc2)o1` gave HSF1 inh inactive, HSP90 inh inactive, HKDC1 inh inactive and HSF1 activator inactive.
COc1cc(C2Nc3cc(Cl)c(S(N)(=O)=O)cc3S(=O)(=O)N2)cc(OC)c1OC (centres undefined) was read as HSF1 inh inactive, Tb hexokinase inactive, Hsp70 activator inactive, HSP90 inh inactive, HKDC1 inh inactive and HSF1 activator inactive.
COc1cc(C(=O)NCC2CCCO2)ccc1OCc1ccc(Cl)cc1Cl (centres undefined) was read as HSF1 inh inactive, HKDC1 inh inactive and HSF1 activator 71.7.
Screening CC(=O)NC1=C(N(C)C2CCS(=O)(=O)C2)C(=O)c2ccccc2C1=O (centres undefined) returned HSF1 inh inactive, Tb hexokinase inactive, Hsp70 activator inactive, HSP90 inh inactive, HKDC1 inh 39.4 and HSF1 activator inactive.
Cc1cccc2nc(CSc3ccc(Cl)cc3)cn12 was read as HSF1 inh inactive, Tb hexokinase inactive, Hsp70 activator inactive, HSP90 inh inactive, HKDC1 inh inactive and HSF1 activator inactive.
For Cc1[nH]c2ccccc2c1C(=O)CSC(=S)N(C)C1CCCCC1 the results were HSF1 inh inactive, Tb hexokinase inactive, Hsp70 activator inactive, HSP90 inh inactive, HKDC1 inh inactive and HSF1 activator inactive.
`Cc1ccsc1/C=C1/SC(N2CC(C)OC(C)C2)=NC1=O` (centres undefined) gave HSF1 inh inactive, Tb hexokinase inactive, Hsp70 activator inactive, HSP90 inh inactive, HKDC1 inh inactive and HSF1 activator 52.
For C[C@H]1Oc2ccccc2C(=O)C1C(=O)c1ccccc1 (some centres undefined) the results were HSF1 inh inactive, HKDC1 inh inactive and HSF1 activator inactive.
`N#C/C(=C\c1ccc[nH]1)C(=O)Nc1ccccc1[N+](=O)[O-]` gave HSF1 inh inactive, HSP90 inh inactive, HKDC1 inh inactive and HSF1 activator 61.
Screening Oc1c(C2=NCCNC(C(F)(F)F)=C2)ccc2ccccc12 returned HSF1 inh inactive, Tb hexokinase inactive, Hsp70 activator inactive, HSP90 inh inactive, HKDC1 inh inactive and HSF1 activator 81.
Screening O=C(c1ccco1)N(Cc1ccc([N+](=O)[O-])cc1)c1ccc(Br)cc1 returned HSF1 inh inactive, Tb hexokinase inactive, Hsp70 activator inactive, HSP90 inh inactive, HKDC1 inh inactive and HSF1 activator 57.3.
`Cc1ncoc1C(=O)N1CCCC(N2CCN(c3cccc(C(F)(F)F)c3)CC2)C1` (centres undefined) gave HSF1 inh inactive, HSP90 inh inactive, HKDC1 inh inactive and HSF1 activator inactive.
Screening c1ccc(-c2nnc(Cn3c4ccccc4c4nc5ccccc5nc43)o2)cc1 returned Tb hexokinase inactive, Hsp70 activator inactive, HSP90 inh inactive and HKDC1 inh inactive.
O=C(O)c1ccc(/C=N/Nc2ccc(C(F)(F)F)cn2)cc1 was read as HSF1 inh inactive, Tb hexokinase inactive, Hsp70 activator inactive, HSP90 inh inactive, HKDC1 inh inactive and HSF1 activator 52.
`O=c1oc2ccccc2cc1-c1cn2cccnc2n1` gave HSF1 inh inactive, Tb hexokinase inactive, Hsp70 activator inactive, HSP90 inh inactive, HKDC1 inh inactive and HSF1 activator inactive.
For C=COc1ccc(N2C(=O)c3ccccc3OC2C)cc1 (centres undefined) the results were HSF1 inh inactive, HSP90 inh inactive, HKDC1 inh inactive and HSF1 activator inactive.
For Cc1ncc(CN2CCCC(C(=O)Nc3ccc(-c4ccco4)cc3)C2)cn1 (centres undefined) the results were HSF1 inh inactive, HSP90 inh inactive, HKDC1 inh inactive and HSF1 activator inactive.
`Cc1ccc2nc3sc(C(=O)N4CCOCC4)c(N)c3cc2c1` gave HSF1 inh inactive, Tb hexokinase inactive, Hsp70 activator inactive, HSP90 inh inactive, HKDC1 inh inactive and HSF1 activator inactive.
`Clc1ccc2c(N/N=C/c3ccccc3Br)ccnc2c1` gave HSF1 inh inactive, Tb hexokinase inactive, Hsp70 activator inactive, HSP90 inh inactive, HKDC1 inh inactive and HSF1 activator 66.
